Measurements from ChEMBL document CHEMBL2424543, “Enantioselective effects of (+)- and (-)-citronellal on animal and plant microtubules” (J Nat Prod, 2013).
The source made the active and inactive calls. The calls are words filed in the database; no cut-off is given here.

Tests used:
[1] = test system: REF52; test: Induction of microtubule depolymerization in rat REF52 cells at 2 uM after 30 mins by fluorescence assay; format: cell-based
[2] = test system: REF52; test: Induction of microtubule depolymerization in rat REF52 cells at 27.5 to 55 uM after 30 mins by fluorescence assay relative to control; format: cell-based
[3] = test system: REF52; test: Induction of microtubule depolymerization in rat REF52 cells assessed as decrease in fluorescence associated with fibers at 27.5 uM incubated for 5 to 30 mins measured after 30 mins relative to control; format: cell-based; design: scale not given: the % may be the effect or the level left
[4] = target: Tubulin beta-6 chain (Arabidopsis thaliana) (UniProt P29514); test: Effect on GFP-tagged tubulin beta6 polymerization in Arabidopsis thaliana (L.) Heynh assessed as shorten leading end at 25 uM after 10 mins by confocal microscopic analysis (reference value: 15.43 +/- 5.37 um/min)
[5] = test system: HeLa; test: Effect on actin depolymerization in human HeLa cells at 27.5 uM after 30 mins by fluorescence assay; format: cell-based
Method in brief: (§1)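 HeLa or Ref52 cells were grown in DMEM with 10% fetal calf serum at 37 °C/5% CO2. Compound was dissolved in DMSO and diluted in serum-free DMEM. Cells were permeabilized and fixed in paraformaldehyde/Triton X-100. MTs were immunostained with DM1A plus an Alexa 488 secondary, and actin was stained with Alexa 555-phalloidin. Cells were examined by confocal microscopy.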

[6] = target: Tubulin beta-6 chain (Arabidopsis thaliana) (UniProt P29514); test: Effect on GFP-tagged tubulin beta6 polymerization in Arabidopsis thaliana (L.) Heynh at 25 uM after 10 mins by confocal microscopic analysis
[7] = target: Tubulin beta-6 chain (Arabidopsis thaliana) (UniProt P29514); test: Effect on GFP-tagged tubulin beta6 polymerization in Arabidopsis thaliana (L.) Heynh assessed as growth of lagging end at 25 uM after 10 mins by confocal microscopic analysis (reference value: 3.54 +/- 2.48 um/min)
[8] = species: Bos taurus; test: Inhibition of rhodamine-labeled bovine brain tubulin polymerization assessed as number of microtubules at 20 uM after 20 mins by fluorescence microscopic analysis relative to control; values are per cent of control
[9] = test system: REF52; test: Induction of microtubule depolymerization in rat REF52 cells after 30 mins by fluorescence assay; format: cell-based
[10] = test system: REF52; test: Induction of microtubule depolymerization in rat REF52 cells at 27.5 uM by fluorescence assay; format: cell-based; conditions: TDE = time-dependent effect
[11] = test system: REF52; test: Effect on actin depolymerization in rat REF52 cells at 27.5 uM after 30 mins by fluorescence assay; format: cell-based; method in brief: as §1
[12] = test system: Arabidopsis thaliana; test: Effect on GFP-talin-tagged actin dynamics in Arabidopsis thaliana (L.) Heynh at 25 uM after 10 mins by confocal microscopic analysis
Method in brief: (§2)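 GFP-talin (actin marker) Arabidopsis Columbia seedlings were raised on MS medium with 4 days of dark stratification at 4 °C, then grown at 24 °C under a 16/8 h photoperiod. Cotyledons of 7-day-old seedlings were treated with 25 μM for 10 min. Actin fiber organization and dynamics were followed by confocal time-lapse imaging.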

[13] = test system: REF52; test: Induction of microtubule depolymerization in rat REF52 cells at 27.5 uM after 30 mins by fluorescence assay; format: cell-based
[14] = test system: Arabidopsis thaliana; test: Effect on GFP-talin-tagged actin organization in Arabidopsis thaliana (L.) Heynh at 25 uM after 10 mins by confocal microscopic analysis; method in brief: as §2
[15] = target: Tubulin beta-6 chain (Arabidopsis thaliana) (UniProt P29514); test: Effect on GFP-tagged tubulin beta6 polymerization in Arabidopsis thaliana (L.) Heynh assessed as growth of leading end at 25 uM after 10 mins by confocal microscopic analysis (reference value: 5.79 +/- 1.15 um/min)
[16] = target: Tubulin beta-6 chain (Arabidopsis thaliana) (UniProt P29514); test: Effect on GFP-tagged tubulin beta6 polymerization in Arabidopsis thaliana (L.) Heynh assessed as shorten lagging end at 25 uM after 10 mins by confocal microscopic analysis (reference value: 3.57 +/- 2.33 um/min)
[17] = test system: HeLa; test: Induction of microtubule depolymerization in human HeLa cells at 27.5 uM after 30 mins by fluorescence assay; format: cell-based; method in brief: as §1
[18] = species: Bos taurus; test: Inhibition of rhodamine-labeled bovine brain tubulin polymerization assessed as shorter microtubules at 20 uM after 20 mins by fluorescence microscopic analysis relative to control; values are per cent of control
[19] = test system: REF52; test: Induction of microtubule depolymerization in rat REF52 cells at 27.5 uM after 5 to 30 mins by fluorescence assay relative to control; format: cell-based
[20] = test system: REF52; test: Induction of microtubule depolymerization in rat REF52 cells at 6.9 to 13.8 uM after 30 mins by fluorescence assay relative to control; format: cell-based
[21] = species: Bos taurus; test: Inhibition of rhodamine-labeled bovine brain tubulin polymerization assessed as number of microtubules at 20 uM after 20 mins by fluorescence microscopic analysis relative to control
Method in brief: (§3)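 Purified bovine brain tubulin mixed with rhodamine-tubulin and GTP was polymerized in MRB80 (80 mM PIPES/KOH pH 6.8, 1 mM MgCl2, 1 mM EGTA) plus 6% glycerol, with 20 μM compound or 0.01% DMSO. Incubation was 20 min at 37 °C, stopped with 0.5% glutaraldehyde. MT number and total length were measured by wide-field fluorescence microscopy. Data are average ± SE, compared by Scheffe's test.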

[22] = species: Bos taurus; test: Inhibition of rhodamine-labeled bovine brain tubulin polymerization assessed as shorter microtubules at 20 uM after 20 mins by fluorescence microscopic analysis relative to control; method in brief: as §3
[23] = test system: REF52; test: Induction of microtubule depolymerization in rat REF52 cells at 0.1 uM after 30 mins by fluorescence assay; format: cell-based
Method in brief: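 Ref52 cells in serum-free DMEM, treated 30 min. Permeabilized with 3% paraformaldehyde and 0.5% Triton X-100, then fixed in 3% paraformaldehyde plus 1% glutaraldehyde, quenched with borohydride. Stained with anti-tubulin DM1A and Alexa 488 secondary, imaged by confocal microscopy. FiberScore gives total fluorescence associated with fibers. Mean ± standard error, Scheffe's test at p < 0.05.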

[24] = test system: REF52; test: Effect on actin depolymerization in rat REF52 cells assessed as effect on ratio of soluble to insoluble protein fraction at 0.1 uM after 30 mins by Western blot analysis; format: cell-based
Method in brief: (§4)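 Ref52 rat embryonic fibroblasts grown in DMEM with 10% FCS at 37 °C/5% CO2 and dosed for 30 min in serum-free DMEM. Triton X-100 fractionation: 3 min extraction at room temperature in 50 mM MES pH 6.8 with 2.5 mM EGTA, 5 mM MgCl2 and 0.5% Triton. Equal volumes of soluble and insoluble fractions run on SDS-PAGE. Western blot with anti-tubulin DM1A and anti-actin C4, HRP chemiluminescence, band densitometry. Four independent experiments.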

[25] = test system: REF52; test: Induction of microtubule depolymerization in rat REF52 cells assessed as […] in ratio of soluble to insoluble tubulin fraction at 0.1 uM after 30 mins by Western blot analysis; format: cell-based; method in brief: as §4

Chain of Tubulin beta-6 chain (Arabidopsis thaliana) (P29514 whole entry): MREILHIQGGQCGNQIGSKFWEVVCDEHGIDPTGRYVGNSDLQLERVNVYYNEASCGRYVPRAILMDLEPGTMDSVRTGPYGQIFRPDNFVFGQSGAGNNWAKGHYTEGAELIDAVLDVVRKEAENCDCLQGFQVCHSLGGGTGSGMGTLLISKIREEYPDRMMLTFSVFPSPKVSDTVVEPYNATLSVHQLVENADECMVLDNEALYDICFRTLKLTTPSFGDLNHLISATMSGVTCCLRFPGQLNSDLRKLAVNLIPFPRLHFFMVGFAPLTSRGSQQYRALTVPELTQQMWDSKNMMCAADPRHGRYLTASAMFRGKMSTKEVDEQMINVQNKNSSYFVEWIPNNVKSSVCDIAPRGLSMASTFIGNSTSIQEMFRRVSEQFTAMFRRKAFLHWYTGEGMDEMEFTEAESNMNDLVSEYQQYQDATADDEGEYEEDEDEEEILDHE

| SMILES | Activity [2] | Activity [4] | Activity [5] | Activity [6] | Activity [7] | Activity [9] | Activity [10] | Activity [11] | Activity [12] | Activity [13] | Activity [14] | Activity [15] | Activity [16] | Activity [17] | Activity [23] | also measured |
| --- | --- | --- | --- | --- | --- | --- | --- | --- | --- | --- | --- | --- | --- | --- | --- | --- |
| CC(=O)O[C@H]1C(=O)[C@@]2(C)[C@H]([C@H](OC(=O)c3ccccc3)[C@]3(O)C[C@H](OC(=O)[C@H](O)[C@@H](NC(=O)c4ccccc4)c4ccccc4)C(C)=C1C3(C)C)[C@]1(OC(C)=O)CO[C@@H]1C[C@@H]2O |  |  |  |  |  |  |  |  |  |  |  |  |  |  |  | Activity [1]: Active |
| CC(C)=CCC[C@@H](C)CC=O | 20% | 0 um/min | inactive | Active | 0 um/min | Dose-dependent effect | tde | inactive | inactive | Active | inactive | 0 um/min | 0 um/min | Active |  | Activity [3]: 20%; residual activity [8]: 40%; residual activity [18]: 30% |
| CC(C)=CCC[C@H](C)CC=O | 50% | 14.6 um/min | inactive | inactive | 1.66 um/min | Dose-dependent effect | tde | inactive | inactive | inactive | inactive | 5.94 um/min | 7.48 um/min | inactive |  | Activity [19]: 60%; Activity [20]: inactive; inhibition [21]: inactive; inhibition [22]: inactive |
| COc1cc2c(c(OC)c1OC)-c1ccc(OC)c(=O)cc1[C@@H](NC(C)=O)CC2 |  |  |  |  |  |  |  |  |  |  |  |  |  |  | Active | Activity [24]: inactive; Activity [25]: Active |
| CC[C@]1(O)C[C@@H]2CN(CCc3c([nH]c4ccccc34)[C@@](C(=O)OC)(c3cc4c(cc3OC)N(C)[C@H]3[C@@](O)(C(=O)OC)[C@H](OC(C)=O)[C@]5(CC)C=CCN6CC[C@]43[C@@H]65)C2)C1 |  |  |  |  |  |  |  |  |  |  |  |  |  |  | Active |  |
